Assay outcomes from PubChem BioAssay.
KCNK3 inh = human KCNK3 channel inhibition, primary screen; B-score at 10 µM; O14649; AID 602410; CHO-KCNK3 thallium flux, FluxOR fluorescence; hits give low values; 340,000 compounds, 0.84% hits;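 active = B-score under library mean minus 4 SD, starting fluorescence ratio at most library mean plus 5 SD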;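 also: more negative B-score means stronger inhibition of thallium flux through KCNK3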
Kir21 block = Kir2.1 (mouse) channel inhibition; HEK293-Kir2.1, FluxOR thallium flux fluorescence; hits give low values; AID 1672; 310,000 compounds, 0.85% hits; B-score at 10 µM; P35561;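 active = fluorescence ratio B-score at or below minus 3 SD of library scores, with starting-brightness B-score within 2 SD, cut at about -4.2 in these data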;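 also: channel flux triggered by added potassium and thallium sulfate stimulus; B-score of peak minus minimum fluorescence over baseline after thallium stimulus; more negative B-score means stronger Kir2.1 block with less thallium influx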
KCNK9 inh = human KCNK9 channel inhibition. Q9NPC2. HEK293 KCNK9, FluxOR thallium flux fluorescence; hits give low values. B-score at 10 µM. 310,000 compounds, 1.2% hits. AID 488922;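 active = ratio B-score over 3 SD below the library mean, with starting fluorescence within 5 SD of its mean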;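 also: negative B-score means less thallium flux so channel inhibition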
Target sequence (Q9NPC2 whole entry, looked up): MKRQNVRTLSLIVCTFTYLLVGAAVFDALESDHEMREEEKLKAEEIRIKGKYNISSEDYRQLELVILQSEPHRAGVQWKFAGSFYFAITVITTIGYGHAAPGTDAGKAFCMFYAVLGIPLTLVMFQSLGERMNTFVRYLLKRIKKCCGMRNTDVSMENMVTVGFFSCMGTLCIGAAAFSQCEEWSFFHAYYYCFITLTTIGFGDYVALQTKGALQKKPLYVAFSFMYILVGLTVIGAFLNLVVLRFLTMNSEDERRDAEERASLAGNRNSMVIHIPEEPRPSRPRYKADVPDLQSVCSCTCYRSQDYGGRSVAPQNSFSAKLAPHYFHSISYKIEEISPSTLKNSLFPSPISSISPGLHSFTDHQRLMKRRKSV
KCNQ1 act = human KCNQ1 channel potentiation or activation; P51787; 310,000 compounds, 0.35% hits; B-score at 10 µM; CHO-K1 KCNQ1, thallium flux FluxOR fluorescence; hits give high values;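 active = fluorescence ratio B-score, a plate-corrected score, at least three library SD, with initial intensity B-score within 5 SD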
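Material: CHO-K1 cells stably expressing KCNQ1. Medium: assay buffer for compound exposure, DMSO matched across wells. Reagent: K+/Tl+ depolarizing stimulus. Compound dosing: single-concentration screen. Times: 37 °C overnight plating, 90-min dark dye load, 20-min compound pretreatment. Technique: FluxOR Tl+ flux fluorescence.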
hERG rescue = shields human hERG channel from block by proarrhythmic agents; Q12809; CHO-hERG, FluxOR thallium flux, dofetilide IC70 present; activation (rescue from dofetilide block), less the hit threshold, % at 10 µM; 310,000 compounds, 0.51% hits; AID 1511;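 active = activation above the mean of controls blocked by dofetilide plus 5 SD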;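 also: thallium influx through hERG after potassium depolarization seen as dye fluorescence rise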
KCNQ1 inh = blocks the human KCNQ1 potassium channel | B-score at 10 µM | 310,000 compounds, 1.3% hits | CHO-K1 KCNQ1, FluxOR thallium flux fluorescence; hits give high values | P51787 | AID 2642;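 active = compounds whose thallium flux B-score, printed positive for inhibition, exceeds three library SD while starting fluorescence stays within three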;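 also: channel opened by potassium depolarization with thallium stimulus after 20 min compound exposure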
* marks the source's active call; other numbers are inactive results; i = inactive; x = not tested or not shown. Hits are enriched below; roughly 3.7% of the tested compounds scored in any of these assays.

SMILES | KCNK3 inh | Kir21 block | KCNK9 inh | KCNQ1 act | hERG rescue | KCNQ1 inh
Cc1ccc(Oc2ccc(NC(=O)Cn3ccsc3=N)cc2)cc1 | i | -4.5* | i | 22* | -16 | i
Cc1nn(-c2ccccn2)c2c1C(c1c(F)cccc1Cl)C1=C(N2)c2ccccc2C1=O (centres undefined) | x | -1.4 | -6.9* | i | -10 | i
C/C(CC(=O)Nc1cc(Cl)ccc1C)=N\NC(=O)C(=O)N1CCCC1 | i | 0.35 | i | i | -4 | i
COCCCNCCOCCOc1ccc(Cl)cc1C(C)(C)C | i | -6.2* | i | i | -13 | i
O=C(CN1CCCc2ccccc21)N/N=C/c1ccccc1 | i | -1.4 | i | i | -7 | i
CCCCCCOc1ccc(NC(=O)CC2C(=O)N(CC)C(=S)N2Cc2ccco2)cc1 (centres undefined) | i | 2 | i | i | -24 | 9*
CSc1ccc2c(c1)C(N1CCN(C)CC1)Cc1ccccc1S2 (centres undefined) | i | -7.9* | i | i | -25 | i
CN(CC(=O)Nc1ccc(C#N)cc1)Cc1ccc(Cl)cc1 | i | 1.4 | i | i | -7 | i
CCCCOC(=O)C[N+](C)(C)CCOC1CC2CCC1(C)C2(C)C (centres undefined) | i | -0.97 | i | i | -13 | 7*
CCC/C=C(\CCC)C(NS(=O)(=O)c1cccc2cccnc12)c1ccc(C(=O)OC)cc1 (centres undefined) | x | -0.1 | i | i | -12 | 6*
O[C@@H](c1cc(C(F)(F)F)nc2c(C(F)(F)F)cccc12)[C@H]1CCCCN1 | i | -0.02 | i | i | -13 | i
O=C(NNC(=O)c1ccncc1)NC1CCCCC1 | i | -0.23 | i | i | 8.7* | i
Cc1ccc(C2CC(c3ccc(Cl)cc3)=NNC2=O)cc1 (centres undefined) | i | 0.01 | i | i | -5 | i
CC(C)c1nc2sc3c(=O)[nH]c(=S)[nH]c3c2c2c1CCCC2 | i | 0.65 | i | i | -15 | i
COc1ccccc1N1CCN(CCN2C(=O)C3CCCCN3C2=O)CC1 (centres undefined) | i | -1 | i | i | -6 | i
CC1(CO)COC(c2ccccc2)=N1 (centres undefined) | i | -0.72 | i | i | -4 | i
CCCCC(CC)CN1C(=O)/C(=C/c2ccncc2)SC1=S (centres undefined) | i | -3.5 | i | i | -3 | 7*
CN(C)CCCn1c(=O)n(CCc2ccccc2)c(=O)c2c3c(sc21)CCCCC3 | i | -3 | i | i | -12 | i
CCOc1ccc(OCc2cccc(C(=O)Nc3ccc(CN4CCCCC4)cc3)c2)cc1 | i | -1.9 | i | i | -22 | 6*
CNC(=O)c1sccc1SCc1ccc(Cl)cc1Cl | i | -5.2* | i | i | -13 | i
COc1ccc(NC(=S)N2CCN(C/C=C/c3ccccc3)CC2)c(OC)c1 | i | -0.55 | i | i | -6 | i
Cc1ccc(OCC(=O)Nc2ccccc2N2CCOCC2)c(C)c1 | i | -8.9* | i | i | -4 | i
CC1CCCCC1NC(=O)COC(=O)c1c2c(nc3ccccc13)/C(=C\c1ccco1)CC2 (centres undefined) | -11* | x | x | x | x | x
CC(C)c1ccc(CN2CCN(S(=O)(=O)c3ccc(Cl)s3)CC2)cc1 | i | x | x | x | x | x
COc1cc(/C=C2\C(=N)N3N=C(S(=O)(=O)CC(C)C)SC3=NC2=O)ccc1OC(=O)c1ccco1 | x | -6* | i | i | -15 | i
SMILES | KCNK3 inh | Kir21 block | KCNK9 inh | KCNQ1 act | hERG rescue | KCNQ1 inh
CCC(C)Sc1nnc(NC(=O)C2CCN(C(=O)c3ccco3)CC2)s1 (centres undefined) | i | 0.07 | i | i | -2 | i
O=C(CCc1nnc2ccc(NCc3ccco3)nn12)Nc1ccc(F)cc1F | i | 0.45 | i | i | -8 | i
CC1(C)CC(=O)c2c(O)cc(OCC(=O)Nc3ccc(S(N)(=O)=O)cc3)cc2O1 | i | -0.01 | i | i | -5 | i
CCOC(=O)CSc1nc2c([nH]c3ccccc32)c(=O)n1C | i | 0.54 | i | i | 6.7* | i
O=C1Nc2cc(C(=O)NCCN3CCCCCC3)ccc2S/C1=C\c1ccccc1 | i | -4.9* | i | i | -28 | i
Cc1c(Cl)c([N+](=O)[O-])nn1CCCC(=O)Nc1cc(Oc2ccccc2)cc([N+](=O)[O-])c1 | i | -0.05 | i | i | -2 | i
COc1ccc(Br)cc1CN(C)CC(O)COc1ccc(Br)cc1 (centres undefined) | i | -6.5* | i | i | -16 | i
CCCCC(=O)Nc1cccc(-c2cn3ccsc3n2)c1 | i | -0.63 | i | i | -7 | i
CCC(C)c1ccccc1NC(=S)NC(=O)c1ccco1 (centres undefined) | i | -1.2 | i | 29* | 32* | i
CCOC(=O)C1=NOC(CN(c2ccccc2)S(=O)(=O)c2ccc(Cl)cc2)C1 (centres undefined) | i | -2.8 | i | i | -3 | i
OCCCNCc1ccc(N(c2ccccc2)c2ccccc2)cc1 | i | -12* | i | i | -9 | i
Cc1ccc(OCC(O)CN2CCN(Cc3ccc4c(c3)OCO4)CC2)cc1C (centres undefined) | i | -0.09 | i | i | -6 | i
CCCNC(=O)Nc1ccc(C(F)(F)F)cc1 | i | -0.52 | i | i | -15 | i
O=C(NC(=S)Nc1cnc2ccccc2c1)c1ccccc1 | i | -0.74 | i | i | -8 | i
COc1ccc(CCNC(=O)C2CCN(S(=O)(=O)c3ccc(SC)cc3)CC2)cc1 | i | -0.01 | i | i | -3 | i
CC(C)CCn1c(=S)[nH]c2ncccc2c1=O | i | 1.7 | i | 10* | 9.9* | i
CCOc1ccccc1CNS(=O)(=O)c1ccc2[nH]c(=O)sc2c1 | i | -5.2* | i | i | -7 | i
COc1cc(C)c(S(=O)(=O)NOCc2ccccc2)c(C)c1C | i | -7.1* | i | i | -4 | i
CCn1c(SCC(=O)N2CCCc3ccccc32)nc2cccnc21 | i | -4.9* | i | i | -14 | i
CSc1ccc(CN2CCC(N3CC(C)OC(C)C3)CC2)cc1 (centres undefined) | i | 0.33 | i | i | -7 | i
COc1cccc2sc(Nc3nnc(-c4ccccc4Cl)o3)nc12 | i | 1.5 | i | 15* | 8.7* | i
CSc1nsc(SCC(=O)NCc2ccc(C)cc2)n1 | i | -0.4 | i | i | -5 | i
COc1ccc(CCNCC2C(Oc3ccc(Cl)cc3)C(=O)N2c2ccccc2C)cc1OC (centres undefined) | i | 0.44 | -6.8* | i | -13 | i
Cc1cc(C)nc(NS(=O)(=O)c2ccc(NC(=O)C3(c4ccc([N+](=O)[O-])cc4)CCCC3)cc2)n1 | i | 0.68 | i | i | -5 | i
